Screening results deposited in PubChem BioAssay by Broad Institute.
FN deposition inh = fibronectin deposition inhibition; 350,000 compounds, 0.086% hits; AH1F fibroblasts, Alexa488-fibronectin deposition fluorescence, overnight; inhibition, % at 12.6 µM; AID 743247;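 active = mean inhibition across replicates of 30% or more, regardless of how many single replicates reach that level; inconclusive = mean under 30% yet at least half of replicates reach 30%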
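material = AH1F fibroblast monolayer depositing Alexa488-labelled fibronectin into matrix | amount = 10000 AH1F cells/well | buffer or medium = DMEM plus 2% serum, read in PBS | incubation = 1 h cell adhesion before compound, then overnight fibronectin incubation | detection = fluorescence at 485 nm excitation, 525 nm emission | evaluation = percent inhibition as loss of matrix-bound fibronectin fluorescence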
HIV Env fusion = inhibitors of HIV Env-mediated cell fusion. AID 651610. inhibition, % at 12.3 µM. HeLa-JRFL Env/CEM21 cell fusion, luciferase. 360,000 compounds, 1.1% hits;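 active = mean replicate inhibition score of at least 50 and every replicate individually at or above 50; inconclusive = only one of the two criteria met; inactive = mean below 50 and not all replicates reaching 50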
PGC1a acetyl inh = modulators of PGC1a acetylation; 350,000 compounds, 0.17% hits; U2OS PGC1a acetylation, AlphaScreen anti-acetyl-lysine; with virally co-expressed GCN5 acetyltransferase; inhibition, % at 15.6 µM;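 active = every replicate shows inhibition of at least 40%; inconclusive = mean inhibition at least 40% but some replicate below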
F508del corr = CFTR F508del correction in bronchial cells. 350,000 compounds, 0.36% hits. CFBE cells, YFP halide quenching; stimulated with forskolin plus potentiator P3; % fluorescence drop versus neutral controls. activity (quench increase), % at 7.58 µM. AID 720511;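 active = mean added fluorescence quench of at least 8% versus neutral control, with both replicates also reaching 8%; inconclusive = only one of the mean or replicate conditions met; inactive = mean below 8% and not both replicates reaching 8%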;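 also: cells transiently co-express mutant CFTR-F508del with the halide-sensitive YFP; corrector assay measuring rescue of mutant channel to the surface after 24 h compound exposure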
PAX8 inh HTS = lowers PAX8-driven luciferase in RMG-I cells; RMG-I TPO-luciferase reporter, SteadyGlo, 24 h; inhibition, % at 12.6 µM; 360,000 compounds, 1.2% hits;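 active = mean replicate inhibition at least 60% with every replicate also reaching 60%; inconclusive = only one of the two criteria is met; inactive = mean below 60% and not all replicates reaching 60%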;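 also: luciferase light reporting Pax8 driven TPO promoter activity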
EWS-Fli block = blocks EWS/Fli oncoprotein-driven transcription; A673 NR0B1-luciferase reporter, viability-normalised; inhibition, % at 12.6 µM; 350,000 compounds, 0.67% hits; AID 651661;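 active = mean inhibition of at least 50% after viability correction, with every replicate also passing that limit; inconclusive = mean reaches 50% but only one of two replicates passes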;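 also: firefly luciferase signal divided by Alamar Blue viability fluorescence both relative to DMSO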
Each line names hits and unclear results; the compound was inactive in the other large screens; [ ] = remark or other dose. Shown are actives, neighbours in structure and some others; about 2.3% of the full set was active somewhere.

CC(C)CC(NC(=O)OC(C)(C)C)c1cn([C@@H](CCCCNC(=O)OC(C)(C)C)C(=O)N2CCN(C(=O)OC(C)(C)C)CC2)nn1 (stereo partly drawn)	none
C[C@@H]1CCCCO[C@H](CN(C)Cc2ccc(C(F)(F)F)cc2)[C@H](C)CN([C@H](C)CO)C(=O)c2cc(NS(=O)(=O)c3ccc(F)cc3)ccc2O1	PAX8 inh HTS 79
CN(C)c1ccc(-c2noc(C3CCN(S(=O)(=O)c4cccc(Cl)c4)CC3)n2)cc1	HIV Env fusion 56 (no result: FN deposition inh, PGC1a acetyl inh, F508del corr, PAX8 inh HTS, EWS-Fli block)
COc1ccccc1CNC(=O)C[C@H]1C[C@@H]2c3cc(NS(=O)(=O)c4ccc(F)cc4)ccc3O[C@@H]2[C@H](CO)O1	HIV Env fusion 94[16.7 µM] (no result: FN deposition inh)
COc1ccc2c(c1)[nH]c1c(=O)n(/N=C/c3ccc(OC)c(CN4CCCC4)c3)cnc12	F508del corr 9.2
C[C@@H]1CN([C@H](C)CO)C(=O)c2cccc(NS(=O)(=O)c3cccs3)c2O[C@@H]1CN(C)Cc1ccc(Cl)c(Cl)c1	HIV Env fusion 89.7[16.7 µM] (no result: FN deposition inh)
COc1ccc(/C=N/n2cnc3c([nH]c4ccc(C)cc43)c2=O)cc1CN1CCCC1	EWS-Fli block 59
Cc1nnc(N/N=C/c2cccc(C(F)(F)F)c2)n1N	PAX8 inh HTS 108
CC(=O)c1ccc(N2CCN(C(=O)c3cc4c(-c5ccccc5F)nn(C)c4s3)CC2)cc1	HIV Env fusion 66 (no result: PGC1a acetyl inh)
COc1ccc(COc2cc(-c3cccc(OC)c3)nc3ccc(NC(=O)C(C)C)cc23)cc1	EWS-Fli block 55.0 (no result: PGC1a acetyl inh)
CO[C@@H]1CN(C)C(=O)c2ccc(NS(=O)(=O)c3ccc(Oc4ccccc4)cc3)cc2OC[C@@H](C)NC[C@@H]1C	HIV Env fusion 56[16.7 µM] (no result: PAX8 inh HTS)
C[C@H]1CN([C@@H](C)CO)C(=O)c2cccc(NC(=O)CCCCCC(=O)Nc3ccccc3N)c2O[C@H]1CN(C)CC1CCCCC1	none (no result: HIV Env fusion)
COc1ccc(NC(=O)Nc2ccc3c(c2)C(=O)N([C@@H](C)CO)C[C@@H](C)[C@@H](CN(C)Cc2ccc(Cl)c(Cl)c2)OCCCC[C@@H](C)O3)cc1	PAX8 inh HTS 75.1 (no result: FN deposition inh)
CO[C@@H]1CN(C)C(=O)c2ccc(NC(=O)c3ccc(-c4ccccc4)cc3)cc2OC[C@@H](C)NC[C@H]1C	FN deposition inh 40, PAX8 inh HTS 68 (no result: HIV Env fusion)
C[C@H]1CCCCO[C@@H](CN(C)C(=O)C2CCCCC2)[C@@H](C)CN([C@@H](C)CO)C(=O)c2cc(NC(=O)Nc3ccc(F)cc3)ccc2O1	PAX8 inh HTS inconclusive (no result: FN deposition inh)
CC(=O)Nc1ccc(S(=O)(=O)Nc2cccc(-c3csc(C)n3)c2)cc1	none (no result: PGC1a acetyl inh)
Cc1nn(C)c(C)c1NC(=O)CSc1nc(-c2ccccc2Cl)nc2c1cnn2-c1ccccc1	none (no result: F508del corr, PAX8 inh HTS, EWS-Fli block)
N#C[C@@H]1[C@H](c2ccc(C#Cc3ccccc3F)cc2)[C@@H](CO)N1C(=O)C1CCC1	none
C[C@@H]1C(=O)NCCC=CC[C@H](C)Oc2ccccc2C(=O)N1C (mixture of isomers)	none (no result: HIV Env fusion, PGC1a acetyl inh, F508del corr, PAX8 inh HTS, EWS-Fli block)
Cc1noc(C)c1S(=O)(=O)Nc1ccc2c(c1)C(=O)N([C@H](C)CO)C[C@H](C)[C@@H](CN(C)Cc1ccc(Cl)c(Cl)c1)OCCCC[C@H](C)O2	none (no result: FN deposition inh, HIV Env fusion, EWS-Fli block)
CC(=O)c1ccc([C@H]2C[C@@]34CN(C(=O)OC(C)(C)C)S(=O)(=O)[C@H]3C[C@H]2O4)cc1	HIV Env fusion 68
O=C(c1ccccc1)N(CCCn1ccnc1)C(c1ccccc1)c1nc2ccccc2[nH]1 (stereo not drawn)	none
CCC(=O)N1C[C@H](C)[C@@H](OC)CN(C)C(=O)c2ccc(NC(=O)Nc3ccc(Cl)cc3)cc2OC[C@H]1C	none
COc1ccc(NC(=O)N(C)C[C@H]2OCCCC[C@@H](C)Oc3ccc(NC(=O)C4CCCCC4)cc3C(=O)N([C@@H](C)CO)C[C@H]2C)cc1	none (no result: FN deposition inh, PAX8 inh HTS)
C[C@@H]1CCCCO[C@H](CN(C)C(=O)Nc2ccc(F)cc2)[C@@H](C)CN([C@@H](C)CO)C(=O)c2cc(N(C)C)ccc2O1	none (no result: FN deposition inh)
C[C@@H]1CCCCO[C@@H](CN(C)C(=O)CCCN(C)C)[C@H](C)CN([C@H](C)CO)C(=O)c2cc(NC(=O)C3CCCCC3)ccc2O1	none (no result: FN deposition inh, PAX8 inh HTS)
C[C@H]1CN([C@@H](C)CO)C(=O)c2ccccc2-c2ccccc2CO[C@@H]1CN(C)C(=O)Nc1ccccc1	none (no result: HIV Env fusion, PAX8 inh HTS)
CN1[C@@H]2c3ccc(-c4cccc(F)c4)c(=O)n3C[C@H]1[C@H](CO)[C@H]2C(=O)N1CCCCC1	none (no result: FN deposition inh, HIV Env fusion, PGC1a acetyl inh)
C[C@@H]1CN([C@@H](C)CO)C(=O)c2cc(NS(=O)(=O)c3ccc(F)cc3)ccc2O[C@@H](C)CCCCO[C@@H]1CN(C)Cc1ccc(C(F)(F)F)cc1	PAX8 inh HTS 88
CS(=O)(=O)Nc1ccc2c(c1)[C@@H]1C[C@@H](CC(=O)NCc3ccccc3)O[C@@H](CO)[C@@H]1O2	none
Cc1nc2ccccn2c1-c1csc(Nc2cccc(O)c2)n1	none (no result: F508del corr)
COc1cccc(S(=O)(=O)N2C[C@@H]3N[C@H](C2)C3c2ccc(-c3ccccc3OC)cc2)c1 (stereo partly drawn)	none (no result: HIV Env fusion)
Cc1ccc(S(=O)(=O)Cn2nnnc2C(c2ccccc2)N2CCN(c3ccccc3)CC2)cc1 (stereo not drawn)	none (no result: FN deposition inh, HIV Env fusion, F508del corr, PAX8 inh HTS, EWS-Fli block)
CCC(=O)N[C@H]1C=C[C@@H](CC(=O)NCc2ccccc2OC)O[C@@H]1CO	none (no result: FN deposition inh)
O=C(CN1CCN(S(=O)(=O)c2ccc(Cl)c(Cl)c2)CC1)N1CCCC1	F508del corr 11
CC(=O)N1C[C@@H]2C(c3ccc(Br)cc3)[C@H](C1)N2C(C)=O (stereo partly drawn)	none (no result: HIV Env fusion, PGC1a acetyl inh, F508del corr, PAX8 inh HTS, EWS-Fli block)
CCCC(=O)NC(c1ccccc1Cl)c1ccc2cccnc2c1O (stereo not drawn)	PAX8 inh HTS 86
C[C@@H]1CN([C@H](C)CO)C(=O)Cc2cc(NS(=O)(=O)c3ccc(Cl)cc3)ccc2O[C@@H]1CN(C)Cc1ccc(Oc2ccccc2)cc1	none
CC(=O)C1=C(O)C(=O)N(c2ccc(O)cc2)C1c1ccc([N+](=O)[O-])cc1 (stereo not drawn)	FN deposition inh 36
CC(C)CC#Cc1ccc2c(c1)O[C@H](CN(C)S(=O)(=O)c1ccc(F)cc1)[C@H](C)CN([C@@H](C)CO)S2(=O)=O	HIV Env fusion 61.3[16.7 µM], PAX8 inh HTS 98.0
Cc1ccc(S(=O)(=O)Nc2ccc3c(c2)C(=O)N([C@H](C)CO)C[C@@H](C)[C@@H](CN(C)Cc2ccc(C(F)(F)F)cc2)OCCCC[C@H](C)O3)cc1	HIV Env fusion inconclusive, PAX8 inh HTS 96
COC(=O)C1=CN(c2ccc(N3CCOCC3)cc2)C(N)=C(C#N)C1c1ccccc1 (stereo not drawn)	none (no result: PGC1a acetyl inh)
